Assay results taken from ChEMBL document CHEMBL1154351, “Aspergillusol A, an alpha-glucosidase inhibitor from the marine-derived fungus Aspergillus aculeatus” (J Nat Prod, 2009).
pIC50: −log10 of the molar value. Calls of active or inactive are those of the source. The rule behind the calls is not given here.

Experiments:
[1] = system: A549; experiment: Cytotoxicity against human A549 cells at 240 uM after 4 days by MTT assay; format: functional, cell-based
[2] = system: HL-60; experiment: Cytotoxicity against human HL60 cells by XTT assay; format: functional, cell-based
Method in brief: (§1)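 XTT read-out of viability in human MOLT-3 and HL-60 cell lines, with doxorubicin as reference drug; IC50 values determined.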

[3] = system: HuCC-A1; experiment: Cytotoxicity against HuCCa1 cells at 240 uM after 4 days by MTT assay; format: functional, cell-based; details: Homo sapiens
[4] = system: HepG2; experiment: Cytotoxicity against human HepG2 cells after 4 days by MTT assay; format: functional, cell-based; details: HepG2, 96 h
Method in brief: (§2)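 MTT read-out of viability in human HepG2, HuCCA-1 and A549 cancer cell lines, with doxorubicin as reference drug; IC50 values determined.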

[5] = Inhibition of Bacillus stearothermophilus alpha-glucosidase assessed as p-nitrophenol release by colorimetry; design: species or system Geobacillus stearothermophilus
Method in brief: (§3)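 Colorimetric assay with p-nitrophenyl α-D-glucoside substrate at 1.0 mM final. Enzyme at 0.1 U/mL final for S. cerevisiae α-glucosidase and 0.3 U/mL final for B. stearothermophilus α-glucosidase. Run in triplicate (n = 3), with 1-deoxynojirimycin as standard; IC50 determined.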

[6] = system: MOLT-3; experiment: Cytotoxicity against human MOLT3 cells by XTT assay; format: functional, cell-based; method in brief: as §1
[7] = Cytotoxicity against HuCCa1 cells after 4 days by MTT assay; format: functional, cell-based; details: Homo sapiens, HuCC-A1, 96 h; method in brief: as §2
[8] = molecular target: T1, Aromatase (Homo sapiens, UniProt P11511); experiment: Inhibition of aromatase
T1 sequence (P11511 whole entry): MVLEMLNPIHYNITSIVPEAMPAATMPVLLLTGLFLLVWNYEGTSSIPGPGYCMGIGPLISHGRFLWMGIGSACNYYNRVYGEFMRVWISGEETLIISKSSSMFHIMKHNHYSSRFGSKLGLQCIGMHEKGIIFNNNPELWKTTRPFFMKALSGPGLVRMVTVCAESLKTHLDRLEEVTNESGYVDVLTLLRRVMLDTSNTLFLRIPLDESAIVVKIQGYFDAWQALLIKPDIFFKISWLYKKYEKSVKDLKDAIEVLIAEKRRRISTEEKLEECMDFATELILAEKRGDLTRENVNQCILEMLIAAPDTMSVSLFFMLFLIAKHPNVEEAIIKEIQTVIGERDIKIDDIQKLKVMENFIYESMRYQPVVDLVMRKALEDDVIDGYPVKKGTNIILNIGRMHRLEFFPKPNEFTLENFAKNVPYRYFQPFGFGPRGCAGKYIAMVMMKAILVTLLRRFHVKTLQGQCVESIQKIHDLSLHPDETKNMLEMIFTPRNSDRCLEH

[9] = system: A549; experiment: Cytotoxicity against human A549 cells after 4 days by MTT assay; format: functional, cell-based; details: A549, 96 h; method in brief: as §2
[10] = Inhibition of Saccharomyces cerevisiae alpha-glucosidase assessed as p-nitrophenol release by colorimetry; method in brief: as §3

For O=C(OC[C@@H](OC(=O)c1ccccc1)[C@@H](COC(=O)c1ccccc1)OC(=O)c1ccccc1)c1ccccc1, the Activity [1] was “inactive”, the pIC50 [2] was 4.36 and the Activity [3] was “inactive”. The pIC50 [4] was 4.54.
Compound O=C(OC[C@@H](O)[C@@H](O)COC(=O)/C(Cc1ccc(O)cc1)=N\O)/C(Cc1ccc(O)cc1)=N\O [ASPERGILLUSOL A] has a pIC50 [5] of 2.97, a pIC50 [6] of 4.72 and a pIC50 [7] of 4.30. The pIC50 [8] was less than 4.00, the pIC50 [9] was 4.13 and the pIC50 [10] was 3.33. The pIC50 [4] was less than 3.98.
With COc1cccc2c1C(=O)c1c(O)c3c(c(O)c1C2=O)C[C@@](O)(C(=O)CO)C[C@@H]3O[C@H]1C[C@H](N)[C@H](O)[C@H](C)O1 [DOXORUBICIN] the pIC50 [6] was 7.40, the pIC50 [7] was 6.19 and the pIC50 [4] was 6.43.
With OC[C@H]1NC[C@H](O)[C@@H](O)[C@@H]1O [DUVOGLUSTAT] the pIC50 [5] was 6.35 and the pIC50 [10] was 3.65.
